Assay results from PMC5835416 (Biochimica et biophysica acta, 2018).
pKd: −log10 of the molar value. Where two headings read alike, the source gives them in different places.

Experiments:
tear lipocalin [1] = target: T1, tear lipocalin (Homo sapiens, UniProt P31025); test: DAUDA displacement fluorescence assay; type: binding; settings: end of titration
[2] = Centrifugal precipitation of lipid in buffer without protein; type: physicochemical; settings: 10 mM Na-phosphate pH 7.3; ~196,000 × g
tear lipocalin [3] = target: T1, tear lipocalin; type: binding
Outline: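 Incubated 25°C 30 min or 34°C 16 h, then centrifuged ~196,000 × g, 1 h, same temperature. Bound (supernatant) and precipitated ligand quantified by absorbance via extinction coefficients. Lysozyme 10 μM as negative control. Triplicate means fitted to hyperbola and Hill equation.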

tear lipocalin [4] = target: T1, tear lipocalin; test: Fluorescence binding assay with NBD-labeled lipids; settings: 1 μM tear lipocalin; for fluorescence in the presence of tear lipocalin compared to the unbound label: 1 μM ligand; for pKd: apparent, pH 7.3
Outline: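 After equilibration, fluorescence spectra recorded at 20°C, λex 420 nm. Relative intensity at 523 nm used to compute bound label. Triplicate runs, means taken. B/P versus unbound lipid fitted by nonlinear regression to a rectangular hyperbola or Hill equation, giving apparent Kd and n.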

tear lipocalin [5] = target: T1, tear lipocalin; test: Linear spectral summation; type: binding; settings: apparent, tear lipocalin 10 μM, pH 7.3
Outline: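 Each spectrum fitted as linear sum of bound reference (2 μM ligand + 10 μM protein), unbound reference (2 μM ligand in buffer) and baseline, yielding bound and free ligand. Triplicate means fitted to hyperbola or Hill equation.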

[6] = apparent, Hill equation fit, 10 μM (C6) or 20 μM (C12) tear lipocalin, 10 mM sodium phosphate pH 7.3
[7] = apparent, hyperbola fit, 10 μM (C6) or 20 μM (C12) tear lipocalin, 10 mM sodium phosphate pH 7.3

T1 sequence (P31025 19-176): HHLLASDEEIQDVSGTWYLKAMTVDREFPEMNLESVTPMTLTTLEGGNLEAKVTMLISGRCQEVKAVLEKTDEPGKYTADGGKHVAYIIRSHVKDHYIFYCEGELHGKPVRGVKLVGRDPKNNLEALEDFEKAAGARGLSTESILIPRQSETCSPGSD

Row | Structure (SMILES) | residual DAUDA fluorescence compared with stearic acid (tear lipocalin [1]) | precipitation in buffer [2] | pKd (tear lipocalin [3]; [6]) | pKd (tear lipocalin [3]; [7]) | pKd (tear lipocalin [3]; read-out: apparent dissociation constant (Kd), fit not named) | fluorescence in the presence of tear lipocalin compared to the unbound label (tear lipocalin [4]) | pKd (tear lipocalin [4]; Hill equation fit) | pKd (tear lipocalin [4]; hyperbola fit) | pKd (tear lipocalin [5]; Hill equation fit) | pKd (tear lipocalin [5]; hyperbola fit) | apparent dissociation constant (Kd) (tear lipocalin [3]; fit not named)
1 | CCCCCCCCCCCCC/C=C/[C@@H](O)[C@H](CO)NC(=O)CCCCCCCCCCCCCCCCC [C18-ceramide, ceramide-N-(octadecanoyl) sphing-4-enine, also known as N-stearoyl-D-erythro-sphingosine] | twice as great |  |  |  |  |  |  |  |  |  | 
2 | CCCCCCCCCCCCC/C=C/[C@@H](O)[C@H](CO)NC(=O)CCCCCCCCCCCNc1ccc([N+](=O)[O-])c2nonc12 [C12-NBD ceramide, N-[12-[(7-nitro-2-1,3-benzoxadiazol-4-yl)amino]dodecanoyl]-D-erythro-sphingosine] |  | complete precipitation | 5.97 | 5.91 | 5.92 | enhanced fluorescence | 7.00 | 6.89 |  |  | 
3 | CCCCCCCCCCCCC/C=C/[C@@H](O)[C@H](CO)NC(=O)CCCCCNc1ccc([N+](=O)[O-])c2nonc12 [C6-NBD ceramide, N-[6-[(7-nitro-2-1,3-benzoxadiazol-4-yl)amino]hexanoyl]-D-erythro-sphingosine] |  | complete precipitation | 6.54 | 6.49 |  | enhanced fluorescence | 7.10 | 7.10 | 7.15 | 7.22 | sub-micromolar
